mHtt clearance: compounds clearing mutant huntingtin protein; HeLa Exon1htt(103Q)mCFP, aggregate imaging; zero = plate's median compound well; inhibition, % at 1.5 µM; hit rate 0.42% among 47,000; AID 853;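 active = inhibition of aggregate fluorescence above about 70%, also judged a hit by eye on the cell image, limit read from the data, passing the limit was not always enough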;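 note: cells exposed to compound for three days before fixation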
M1 ag: agonists of M1 muscarinic receptor | CHO-M1 cells, Fluo-4 calcium fluorescence, agonist mode; active compounds read high | hit rate 3% among 64,000 | B-score at 10 µM | AID 626;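 active = fluorescence rise, raw or as B-score row- and column-corrected plate score, outside the 99.7% band of its plate's samples, either direction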
SF-1 act: activators of human nuclear receptor SF-1. CHO-K1 Gal4-SF-1 LBD luciferase reporter; % increase over DMSO SF-1-specific signal. hit rate 1.9% among 65,000. Q13285. activation, % at 10 µM;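 active = activation above the mean activation of all tested compounds plus 3 SD, cut at about 50% in these data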
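Material: Transient Gal4-SF-1 LBD reporter, CHO-K1 | Input: 4,000 cells/well | Dosing: One dose, 10 µM compound, 1% DMSO | Incubation: 20 h compound treatment, 37 °C | Detection: SteadyLite luciferase luminescence | Evaluation: Percent activation relative to DMSO median and mock-transfected background | Benchmarks: DMSO-treated SF-1-transfected cells as negative, DMSO-treated mock-transfected cells lacking SF-1 as background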
D1 allo mod: allosterically modulates the human D1 dopamine receptor; hit rate 5.9% among 58,000; B-score at 10 µM; HEK293 D1, CRE-luciferase, dopamine EC30 potentiation; actives deviate in either direction; P21728; AID 641;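 active = luminescence count or its row- and column-corrected plate score outside the 99.7% band of the plate's sample wells, on either side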
Target sequence (P21728 whole entry, looked up): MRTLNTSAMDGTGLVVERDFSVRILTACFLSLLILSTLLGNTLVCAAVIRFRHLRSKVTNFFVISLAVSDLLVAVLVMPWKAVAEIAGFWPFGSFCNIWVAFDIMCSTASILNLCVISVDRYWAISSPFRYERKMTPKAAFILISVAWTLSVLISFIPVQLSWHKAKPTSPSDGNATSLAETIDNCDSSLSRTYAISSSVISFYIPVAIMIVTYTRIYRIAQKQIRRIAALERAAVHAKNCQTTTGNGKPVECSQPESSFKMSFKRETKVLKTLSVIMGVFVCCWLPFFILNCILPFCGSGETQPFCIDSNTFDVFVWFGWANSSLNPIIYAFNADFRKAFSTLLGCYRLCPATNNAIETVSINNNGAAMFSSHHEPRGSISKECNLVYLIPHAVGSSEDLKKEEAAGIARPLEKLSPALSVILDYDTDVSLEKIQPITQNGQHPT
RORA act: activators of human nuclear receptor RORA. P35398. CHO-K1 Gal4-RORA LBD luciferase reporter, luminescence; percent increase over mock-subtracted basal signal. activation, % at 10 µM. hit rate 1.5% among 65,000. AID 560;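 active = activation above the mean of all tested compounds plus 3 SD, cut at about 49% in these data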;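 note: 0% = DMSO-treated RORA cells and 100% = added signal equal to DMSO minus mock-transfected cells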
M1 antagonist: blocks the rat M1 muscarinic receptor response to acetylcholine; CHO-M1 cells, Fluo-4 calcium, ACh EC80 antagonist mode; active compounds read low; B-score at 10 µM; hit rate 3.4% among 64,000;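 active = calcium fluorescence response, raw or row-and-column corrected B-score, differing from the plate sample mean either way at a set confidence level, mostly lower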
D1 mod confirm: D1 receptor (human) allosteric modulation, confirmed. shares compounds with D1 allo mod. HEK293 D1 CRE-luciferase, dopamine EC30 potentiation; active compounds read high. luminescence at 10 µM. hit rate 88% among 2,200. AID 642;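 active = luminescence in either of two replicates above the same-plate mean plus 3 SD of the low-dose dopamine control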
D1 ag no DA: secondary test of D1 modulators: activity without dopamine; AID 646; hit rate 0.8% among 1,900; HEK293 D1 CRE-luciferase, luminescence, no dopamine; active compounds read high; shares compounds with D1 allo mod; luminescence at 10 µM; in the data active = luminescence above about 3900
Isoprot counter: isoproterenol response counter-screen activity for D1 modulators | calls only at 10 µM | hit rate 63% among 2,200 | shares compounds with D1 allo mod | HEK293 D1 CRE-luciferase, isoproterenol EC30 counter-screen;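 active = luminescence in either replicate above plate mean of wells with a partly effective reference agonist dose plus 3 SD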;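 note: isoproterenol raises cAMP through native beta-adrenoceptor Gs so signal bypasses D1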
Active calls of the source: *; i = inactive; nt = no result given; + = active, no number. Sampled rows, rich in hits. Any-hit rate of the full collection: about 11%.

SMILES	mHtt clearance	M1 ag	SF-1 act	D1 allo mod	RORA act	M1 antagonist	D1 mod confirm	D1 ag no DA	Isoprot counter
O=C1c2ccccc2C(Nc2ccc3c(c2)OCO3)N1Cc1ccco1 (configuration not stated)	-123	0.27	-37	7.6*	-12	-1.2	12600*	1504	+
O=[N+]([O-])c1ccc(-c2nc(-c3cccs3)c(-c3cccs3)[nH]2)cc1	-12	nt	nt	nt	nt	nt	nt	nt	nt
CC1N=C2c3ccccc3N=C(SCc3cc(=O)n4cc(Cl)ccc4n3)N2C1=O (configuration not stated)	-3	-0.12	-1	4.2*	-5	0.0059	10900*	1568	+
CCOC(=O)Cc1nnc(NC(=O)c2ccccc2OC)s1	nt	-0.98	-13	-0.73	-4	0.24	nt	nt	nt
O=C(c1cccs1)c1coc2ccc(O)c(CN3CCOCC3)c12	-52	0.034	-13	18*	-5	-0.44	20688*	nt	+
CCn1cc(C(=O)NCc2ccc3c(c2)OCO3)c(=O)c2cc(S(=O)(=O)N3CCOCC3)ccc21	nt	-0.063	-9	3.7*	8	-0.11	10664*	1608	+
c1ccc2nc3c(nc2c1)c1ccccc1n3CCN1CCOCC1	-2	6.4*	91*	9.5*	14	-0.29	18764*	1572	+
COc1ccc(C2CC(=O)c3cnc(N4CCN(Cc5ccccc5)CC4)nc3C2)cc1 (configuration not stated)	8	-0.41	-8	0.18	22	-0.1	nt	nt	nt
CCOCCCNc1nc2c(c(=O)[nH]c(=O)n2C)n1CCCc1ccccc1	nt	0.73	1	nt	18	-0.75	nt	nt	nt
CSc1ncccc1C(=O)OCc1ccccc1	nt	0.58	30	nt	46	-0.98	nt	nt	nt
C=CCn1cc(C(=O)NCc2cccnc2)c(=O)c2cc(S(=O)(=O)N(CC)CC)ccc21	nt	-0.64	12	2.8*	18	-0.27	9940*	1684	+
CC(C)Sc1nc2c(cnn2-c2ccccc2)c(=O)[nH]1	nt	0.32	3	15*	-18	-0.11	15608*	1888	+
CC(C)CCn1c(CN2CCN(c3cccc(Cl)c3)CC2)nc2c1c(=O)n(C)c(=O)n2C	nt	0.17	6	-0.071	1	-0.28	nt	nt	nt
Cc1nc(CSc2nc3[nH]ncc3c(=O)n2-c2ccccc2)cs1	17	0.11	20	4.6*	15	0.36	12732*	1692	+
O=C(Cn1nc(C(F)(F)F)c2c1CCC2)NCc1ccc(Cl)cc1	-57	nt	nt	nt	nt	nt	nt	nt	nt
CCOC(=O)C1=CN(C)C=C(C(=O)OCC)C1c1ccsc1	nt	0.83	2	5.8*	-10	2.2*	4896	1708	i
CCCc1nnc2n1N=C(c1ccc(OC)c(OC)c1)CS2	nt	1.3	2	26*	13	1.4	22008*	nt	+
O=C1c2ccccc2C(=O)N1CSc1ncccn1	nt	-0.2	2	-0.67	-14	-0.49	nt	nt	nt
COc1ccc(C(=O)CSc2cc(C)nc3nc(C)nn23)cc1OC	nt	-1.2	-20	5.1*	-15	-0.051	9832*	nt	+
Cc1c(Cl)cccc1N1CC(C(=O)Nc2nccs2)CC1=O (configuration not stated)	24	-0.28	-5	0.36	6	0.13	nt	nt	nt
CCOc1cc(-c2noc(-c3cccnc3)n2)ccc1OC	0	0.27	20	19*	23	-0.082	21224*	nt	+
COc1ccc(Cc2nnc(NC(=O)Cn3cnc4c3c(=O)n(C)c(=O)n4C)s2)cc1	-54	nt	nt	nt	nt	nt	nt	nt	nt
O=C(Cn1c(NCCCO)nc2ccccc21)c1cccc(Br)c1	45	0.49	18	-0.11	-4	-0.51	nt	nt	nt
O=C(CCS(=O)(=O)Cc1ccccc1)Nc1nc2c(s1)CCCC2	-40	-2.4	-3	0.11	-11	0.87	nt	nt	nt
CC(C)c1nc2sc3c(SCC(=O)NCc4ccco4)ncnc3c2c2c1CCC2	nt	-0.03	2	14*	-6	-0.26	17912*	nt	i
CCOC(=O)N1CCN(c2ncnc3c2cnn3-c2ccc(OC)cc2)CC1	nt	-0.3	4	nt	18	0.41	nt	nt	nt

High-throughput results deposited in PubChem by several laboratories.
